Measured values taken from ChEMBL document CHEMBL4808192, “Synthesis and biological evaluation of novel imidazo[1,2-a]pyridine-oxadiazole hybrids as anti-proliferative agents: Study of microtubule polymerization inhibition and DNA binding” (Bioorg Med Chem, 2021).

Key:
Assay type in all cases: functional, cell-based
A549 = assay: Antiproliferative activity against human A549 cells assessed as reduction in cell viability incubated for 48 hrs by MTT assay; settings: A549, 48 h
Procedure, shortened: (§1)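 Cells grown in medium with 10% FBS and 1% antibiotic-antimycotic at 37 °C, passaged at 80–90% confluence with 0.25% trypsin/1 mM EDTA. Seeded at 1000–4000 cells/well and grown overnight. Medium was then replaced and compounds added at various concentrations for 48 h. MTT (0.5 mg/mL) was added for 4 h at 37 °C, formazan dissolved in DMSO and absorbance read at 570 nm. IC50 is the 50% inhibitory concentration.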

DU-145 = assay: Antiproliferative activity against human DU-145 cells assessed as reduction in cell viability incubated for 48 hrs by MTT assay; settings: DU-145, 48 h; procedure, shortened: as §1
PC-3 = assay: Antiproliferative activity against human PC-3 cells assessed as reduction in cell viability incubated for 48 hrs by MTT assay; settings: PC-3, 48 h; procedure, shortened: as §1

SMILES | IC50 (A549) [µM] | IC50 (DU-145) [µM] | IC50 (PC-3) [µM]
Brc1ccc(-c2nnc(-c3cn4ccccc4n3)o2)cc1 | > 50 | > 50 | > 50
Cc1cccn2cc(-c3nnc(-c4ccc(Br)cc4)o3)nc12 | 34.7 | 38.9 | 37.8
COc1cc([C@@H]2c3cc4c(cc3[C@H](O)[C@H]3COC(=O)[C@H]23)OCO4)cc(OC)c1OC [PODOFILOX] | – | 0.06 | 0.06
Cc1cccn2cc(-c3nnc(-c4ccccc4I)o3)nc12 | 33.4 | 31.5 | 33.5

Continued by falling IC50 (A549), values first:

IC50 (A549) [µM] | IC50 (DU-145) [µM] | IC50 (PC-3) [µM] | SMILES
12.8 | 10.8 | 11.8 | COc1ccc(-c2nnc(-c3cn4cccc(C)c4n3)o2)cc1
12.3 | 10.8 | 11.6 | Cc1cccn2cc(-c3nnc(-c4ccc(N(C)C)cc4)o3)nc12
10.9 | 11.8 | 11.5 | COc1ccc(-c2nnc(-c3cn4cccc(C)c4n3)o2)cc1OC
10.8 | 12.8 | 11.2 | Cc1cc(Br)c2nc(-c3nnc(-c4ccc(N(C)C)cc4)o3)cn2c1
9.9 | 11.2 | 10.9 | COc1cc(-c2nnc(-c3cn4cccc(C)c4n3)o2)cc(OC)c1OC
